Values after ≈ are worked out from the molar mass of the structure shown.

By MIC is commonly meant the least concentration at which growth counts as inhibited. Read a high MIC as a less susceptible organism.

Holding throughout (type): functional
Assay [1] concerns Staphylococcus aureus. The experiment in a line: Minimum inhibitory activity against Staphylococcus aureus A15091. Put shortly:
(§1)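 MICs by agar dilution: organisms were inoculated onto drug-containing agar plates with a multipoint replicating device.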

Assay [2] deals with Staphylococcus aureus. The experiment in a line: Minimum inhibitory activity against Staphylococcus aureus A20309. An outline of the steps: as §1
The test system of assay [3] is Staphylococcus aureus. The experiment in a line: Minimum inhibitory activity against Staphylococcus aureus A9606. Put shortly:
as §1

Assay [4] relates to Escherichia coli. The experiment in a line: Minimum inhibitory activity against Escherichia coli A9675. An outline of the steps:
as §1

Assay [5] concerns Escherichia coli. In words: Minimum inhibitory activity against Escherichia coli A21223. An outline of the steps:
as §1

Assay [6] is filed under the species Mus musculus. The experiment in a line: Beta-lactamase inhibitory activity against Escherichia coli A21223 using oral mouse protection test in mice. As to conditions: read-out: PD50. Put shortly:
(§2)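 Challenge organisms suspended in mucin (2 or 4%) and injected ip into 18-24 g Swiss-Webster (ICR strain) mice. Oral treatment given at 0 and 2 h postchallenge. Observation ran 5 days, and PD50 was calculated by the Spearman-Karber method.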

For assay [7], the species on record is Mus musculus. In words: Beta-lactamase inhibitory activity against Staphylococcus aureus A20379 using oral mouse protection test in mice. As to conditions: read-out: PD50. Put shortly: as §2
The species named for assay [8] is Mus musculus. In words: Beta-lactamase inhibitory activity against Staphylococcus aureus A9606 using oral mouse protection test in mice. As to conditions: for ED50: Mus musculus, po, read-out: PD50. An outline of the steps: as §2
For assay [9], the species on record is Mus musculus. The experiment in a line: Beta-lactamase inhibitory activity against Staphylococcus aureus A15091 using oral mouse protection test in mice. As to conditions: read-out: PD50. Put shortly:
as §2

The target in assay [10] is Beta-lactamase (Staphylococcus aureus) (UniProt P00807). The experiment in a line: Beta-lactamase inhibitory activity from Staphylococcus aureus A9606 and minimum protective concentration was reported.
For assay [11], the target named is Beta lactamase TEM-1 (Klebsiella pneumoniae) (UniProt Q7B899). In words: Beta-lactamase inhibitory activity from Klebsiella pneumoniae A20634(TEM) and minimum protective concentration was reported.
Assay [12] deals with Metallo-beta-lactamase type 2 (Bacteroides fragilis) (UniProt P25910). The experiment in a line: Beta-lactamase inhibitory activity from […] A-22,695 and minimum protective concentration was reported.
Sequence of Metallo-beta-lactamase type 2 (Bacteroides fragilis) (P25910 whole entry): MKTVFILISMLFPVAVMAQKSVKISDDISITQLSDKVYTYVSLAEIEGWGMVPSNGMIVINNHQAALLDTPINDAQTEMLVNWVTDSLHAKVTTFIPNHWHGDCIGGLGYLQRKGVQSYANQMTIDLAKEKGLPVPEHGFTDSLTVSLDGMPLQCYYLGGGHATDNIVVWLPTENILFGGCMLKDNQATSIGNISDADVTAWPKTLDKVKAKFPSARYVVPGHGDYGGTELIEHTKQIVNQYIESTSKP

Sequence of Beta-lactamase (Staphylococcus aureus) (P00807 whole entry): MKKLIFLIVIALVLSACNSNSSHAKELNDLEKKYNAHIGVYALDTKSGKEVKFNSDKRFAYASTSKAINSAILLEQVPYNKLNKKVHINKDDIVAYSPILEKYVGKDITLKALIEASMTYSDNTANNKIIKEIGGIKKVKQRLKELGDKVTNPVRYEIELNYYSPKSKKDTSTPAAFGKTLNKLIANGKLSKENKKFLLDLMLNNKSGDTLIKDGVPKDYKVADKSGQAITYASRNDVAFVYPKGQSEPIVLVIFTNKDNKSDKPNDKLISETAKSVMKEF
Sequence of Beta lactamase TEM-1 (Klebsiella pneumoniae) (Q7B899 as listed by the source): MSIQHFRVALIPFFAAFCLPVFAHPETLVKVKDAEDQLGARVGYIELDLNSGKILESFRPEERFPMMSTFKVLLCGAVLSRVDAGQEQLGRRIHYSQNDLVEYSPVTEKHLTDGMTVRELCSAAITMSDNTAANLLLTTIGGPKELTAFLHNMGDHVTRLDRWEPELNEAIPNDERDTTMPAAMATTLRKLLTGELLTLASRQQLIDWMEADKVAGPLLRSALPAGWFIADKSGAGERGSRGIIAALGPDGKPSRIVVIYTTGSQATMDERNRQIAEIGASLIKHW

For `CC1(C)S[C@@H]2[C@H](NC(=O)[C@H](N)c3ccc(O)cc3)C(=O)N2[C@H]1C(=O)O.O=C(O)[C@H]1/C(=C/CO)O[C@@H]2CC(=O)N21`, the MIC with Staphylococcus aureus [1] worked out at 2 µg/mL; in the assay on Staphylococcus aureus [2], 2 µg/mL; with Staphylococcus aureus [3], 2 µg/mL; in the assay with Escherichia coli [4], 2 µg/mL; against Escherichia coli [5], 8 µg/mL.
For the molecule `CC1(C)S[C@@H]2[C@H](NC(=O)[C@H](N)c3ccc(O)cc3)C(=O)N2[C@H]1C(=O)O.CC1(C)[C@H](C(=O)O)N2C(=O)C[C@H]2S1(=O)=O`, the minimum inhibitory concentration (MIC) came to 2 µg/mL against Staphylococcus aureus [1]; 4 µg/mL against Staphylococcus aureus [2]; 2 µg/mL against Staphylococcus aureus [3]; 4 µg/mL with Escherichia coli [4]; 4 µg/mL with Escherichia coli [5]. Besides, the ED50 in the assay filed under Mus musculus [6] is 46 mg/kg; in the assay filed under Mus musculus [7] it was 21 mg/kg; in the assay filed under Mus musculus [8], 15 mg/kg; in the assay filed under Mus musculus [9] it was 160 mg/kg.
Take `CC1(C)C(C(=O)O)N2C(=O)C(Cl)C2S1(=O)=O` (stereo not drawn): the MPC in [10] was greater than 100 µg/mL; in assay [11], 25 µg/mL.
In the same order, the values of `COc1cccc(OC)c1C(=O)N[C@@H]1C(=O)N2[C@@H](C(=O)O)C(C)(C)S(=O)(=O)[C@H]12` are greater than 100 µg/mL and 125 µg/mL.
Turning to `CC1(C)S[C@@H]2[C@H](NC(=O)[C@H](N)c3ccc(O)cc3)C(=O)N2[C@H]1C(=O)O.C[C@]1(CCl)[C@H](C(=O)[O-])N2C(=O)C[C@H]2S1(=O)=O.[K+]` [AMOXACILLIN +BL-P2013], the minimal inhibitory concentration (MIC) against Staphylococcus aureus [1] turned out to be 1 µg/mL; in the assay on Staphylococcus aureus [2], 2 µg/mL; with Staphylococcus aureus [3] it was 1 µg/mL; in the assay with Escherichia coli [4] it was 2 µg/mL; in the assay on Escherichia coli [5] it was 2 µg/mL. Further, the ED50 in the assay listed under Mus musculus [6] amounted to 16 mg/kg; in the assay filed under Mus musculus [7], 34 mg/kg; in the assay listed under Mus musculus [8], 24 mg/kg; in the assay listed under Mus musculus [9], 72 mg/kg.
With `CC1(C)S[C@@H]2[C@H](NC(=O)[C@H](N)c3ccc(O)cc3)C(=O)N2[C@H]1C(=O)O` [AMOXICILLIN], the minimum inhibitory concentration (MIC) against Staphylococcus aureus [1] was greater than 125 µg/mL; in the assay with Staphylococcus aureus [2] it was 125 µg/mL (≈ 342 µM); with Staphylococcus aureus [3], greater than 125 µg/mL; in the assay on Escherichia coli [4], 63 µg/mL (≈ 172 µM); in the assay on Escherichia coli [5], 125 µg/mL (≈ 342 µM). Also, the ED50 in the assay filed under Mus musculus [6] is greater than 200 mg/kg; in the assay filed under Mus musculus [7], greater than 200 mg/kg; in the assay filed under Mus musculus [8] it was greater than 800 mg/kg; in the assay listed under Mus musculus [9] it was greater than 800 mg/kg.
For the molecule `C[C@]1(CCl)[C@H](C(=O)[O-])N2C(=O)C[C@H]2S1(=O)=O.[K+]` [BL-P2013], the MIC is 125 µg/mL in the assay on Staphylococcus aureus [1]; 125 µg/mL in the assay on Staphylococcus aureus [2]; 125 µg/mL in the assay on Staphylococcus aureus [3]; greater than 125 µg/mL in the assay with Escherichia coli [4]; greater than 125 µg/mL in the assay with Escherichia coli [5]. For the same molecule, the ED50 in the assay listed under Mus musculus [6], in the assay listed under Mus musculus [7], in the assay listed under Mus musculus [8] and in the assay filed under Mus musculus [9] was greater than 200 mg/kg each time. Besides, the MPC in [10] turned out to be 3.1 µg/mL; in assay [12], 12.5 µg/mL; in assay [11], 3.1 µg/mL.
For `O=C(O)[C@H]1/C(=C/CO)O[C@@H]2CC(=O)N21` [CLAVULANIC ACID], the MIC against Staphylococcus aureus [1], with Staphylococcus aureus [2], against Staphylococcus aureus [3], with Escherichia coli [4] and with Escherichia coli [5] was 32 µg/mL (≈ 161 µM) each time. The MPC amounted to 0.4 µg/mL in assay [10], 6.3 µg/mL in assay [12] and 0.1 µg/mL in [11].
With `CC1(C)[C@H](C(=O)O)N2C(=O)C[C@H]2S1(=O)=O` [SULBACTAM], the MIC in the assay with Staphylococcus aureus [1] is greater than 125 µg/mL; with Staphylococcus aureus [2], greater than 125 µg/mL; against Staphylococcus aureus [3] it was greater than 125 µg/mL; in the assay with Escherichia coli [4], 125 µg/mL (≈ 536 µM); in the assay with Escherichia coli [5], greater than 125 µg/mL. The ED50 in the assay filed under Mus musculus [6], in the assay listed under Mus musculus [7] and in the assay filed under Mus musculus [9] was greater than 200 mg/kg each time. Moreover, the MPC in [10] came to 12.5 µg/mL; in assay [12], 12.5 µg/mL; in assay [11], 1.6 µg/mL. For the same molecule, in the assay listed under Mus musculus [8], the PD50 is greater than 200 mg/kg.
